# Experimental data published in ChEMBL document CHEMBL1275449, “Potent in vitro antifungal activities of naturally occurring acetylenic acids” (Antimicrob Agents Chemother, 2008).
# The source made the active and inactive calls. The calls are words filed in the database; no cut-off is given here.
# Assays:
# Candida albicans [1] = assay: Antifungal activity against Candida albicans ATCC 32354 at 198.1 uM after 48 hrs by CLSI method; assay type: functional, organism-based
# How it was run: (§1)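 Candida inocula came from 24–72-h SD agar colonies suspended in saline. They were diluted by OD630 standard curve into RPMI 1640 (0.2% dextrose, 0.03% glutamine, 0.165 M MOPS, pH 7.0) to 1.5 × 10³ CFU/ml. Compounds were run as 11 twofold dilutions in 20% DMSO-saline, in duplicate, at 35°C for 48 h, with OD530 read before and after. Percent growth at the top concentration, IC50, MIC, and MFC (SD agar plating) were derived.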
# Candida albicans [2] = assay: Antifungal activity against Candida albicans ATCC 90028 at 198.1 uM after 48 hrs by CLSI method; assay type: functional, organism-based; how it was run: as §1
# Candida albicans [3] = assay: Antifungal activity against Candida albicans ATCC 200955 at 198.1 uM after 48 hrs by CLSI method; assay type: functional, organism-based; how it was run: as §1
# Candida albicans [4] = assay: Antifungal activity against Fluconazole resistant Candida albicans isolate 1 at 198.1 uM after 48 hrs by CLSI method; assay type: functional, organism-based
# How it was run: (§2)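 Candida in CLSI broth microdilution. Saline colony suspension set to 1.5 × 10³ CFU/ml (final) in MOPS-buffered RPMI 1640, pH 7.0. Test agent given as twofold serial dilutions in 20% DMSO-saline, duplicate wells. 35°C for 48 h. Growth read as OD530 before and after incubation. Percent inhibition scored at the highest test concentration.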
# Candida albicans [5] = assay: Antifungal activity against Candida albicans ATCC 32354 at 187.7 uM after 48 hrs by CLSI method; assay type: functional, organism-based; how it was run: as §1
# Aspergillus fumigatus [6] = assay: Antifungal activity against Aspergillus fumigatus ATCC 90906 at 187.7 uM after 48 hrs by CLSI method; assay type: functional, organism-based
# Candida parapsilosis [7] = assay: Antifungal activity against Candida parapsilosis ATCC 22019 at 187.7 uM after 48 hrs by CLSI method; assay type: functional, organism-based
# How it was run: (§3)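 Yeast suspensions made from 3-5 colonies off 24-72 h SD agar plates in saline. They were diluted by OD630 standard curve in RPMI 1640 (0.2% dextrose, 0.03% glutamine, 0.165 M MOPS, pH 7.0) to 1.5 × 10³ CFU/ml. Twofold dilutions (11 concentrations, 20% DMSO-saline) run in duplicate. OD530 read before and after 35°C, 48 h. Line values are top test concentrations; no-growth endpoints give MIC/MFC.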
# Aspergillus flavus = assay: Antifungal activity against Aspergillus flavus ATCC 204304 at 187.7 uM after 48 hrs by CLSI method; assay type: functional, organism-based
# Candida albicans [8] = assay: Antifungal activity against Candida albicans ATCC 14053 at 187.7 uM after 48 hrs by CLSI method; assay type: functional, organism-based
# Cryptococcus neoformans [9] = assay: Antifungal activity against Cryptococcus neoformans ATCC 66031 at 187.7 uM after 72 hrs by CLSI method; assay type: functional, organism-based
# How it was run: (§4)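 SD broth replaced RPMI because growth in RPMI was poor; other CLSI conditions were kept. Inoculum was 1.5 × 10³ CFU/ml from colonies on SD agar, checked by plating. Twofold serial dilutions (11 concentrations) in 20% DMSO-saline were tested in duplicate. OD530 was read before and after incubation at 35°C for 72 h. Percent growth gave IC50; the MIC is the lowest concentration with no detectable growth.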
# Candida tropicalis [10] = assay: Antifungal activity against Candida tropicalis ATCC 750 at 169.8 uM after 48 hrs by CLSI method; assay type: functional, organism-based; how it was run: as §3
# Mus musculus = assay: Toxicity in mouse up to 34 umol/kg/day, ip for 3 days; assay type: organism-based; conditions: in vivo, 72 h
# Trichophyton rubrum [11] = assay: Antifungal activity against Trichophyton rubrum ATCC MYA-4438 at 169.8 uM after 5 days by CLSI method; assay type: functional, organism-based
# Nakaseomyces glabratus [12] = assay: Antifungal activity against Candida glabrata ATCC 90030 at 169.8 uM after 48 hrs by CLSI method; assay type: functional, organism-based; how it was run: as §1
# Cryptococcus neoformans [13] = assay: Antifungal activity against Cryptococcus neoformans ATCC 66031 at 169.8 uM after 72 hrs by CLSI method; assay type: functional, organism-based; how it was run: as §4
# Candida albicans [14] = assay: Antifungal activity against Fluconazole resistant Candida albicans isolate 17 at 169.8 uM after 48 hrs by CLSI method; assay type: functional, organism-based; how it was run: as §2
# Aspergillus fumigatus [15] = assay: Antifungal activity against Aspergillus fumigatus ATCC 90906 at 169.8 uM after 48 hrs by CLSI method; assay type: functional, organism-based
# Aspergillus fumigatus [16] = assay: Antifungal activity against Aspergillus fumigatus ATCC 204305 at 169.8 uM after 48 hrs by CLSI method; assay type: functional, organism-based
# Candida parapsilosis [17] = assay: Antifungal activity against Candida parapsilosis ATCC 22019 at 168.9 uM after 48 hrs by CLSI method; assay type: functional, organism-based; how it was run: as §3
# Candida albicans [18] = assay: Antifungal activity against Candida albicans ATCC 32354 at 168.9 uM after 48 hrs by CLSI method; assay type: functional, organism-based; how it was run: as §1
# Cryptococcus neoformans [19] = assay: Antifungal activity against Cryptococcus neoformans ATCC 90113 at 168.9 uM after 72 hrs by CLSI method; assay type: functional, organism-based; how it was run: as §4
# Aspergillus fumigatus [20] = assay: Antifungal activity against Aspergillus fumigatus ATCC 204305 at 168.9 uM after 48 hrs by CLSI method; assay type: functional, organism-based
# Trichophyton rubrum [21] = assay: Antifungal activity against Trichophyton rubrum ATCC MYA-4438 at 168.9 uM after 5 days by CLSI method; assay type: functional, organism-based
# Cryptococcus neoformans [22] = assay: Antifungal activity against Cryptococcus neoformans ATCC 66031 at 168.9 uM after 72 hrs by CLSI method; assay type: functional, organism-based; how it was run: as §4
# Pichia kudriavzevii = assay: Antifungal activity against Candida krusei ATCC 6258 at 168.9 uM after 48 hrs by CLSI method; assay type: functional, organism-based; how it was run: as §1
# [23] = tested on: Trichophyton mentagrophytes; assay: Antifungal activity against Trichophyton mentagrophytes ATCC MYA-4439 at 9.4 uM after 5 days by CLSI method; assay type: functional, organism-based
# How it was run: (§5)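 Trichophyton growth scraped from 1–6-week potato dextrose slants and filtered through Miracloth. Inoculum 2.7 × 10⁴ CFU/ml (final) in 5% Alamar blue-RPMI 1640 buffered with MOPS, pH 7.0. Duplicate twofold dilutions from 20% DMSO-saline. Incubated 35°C for 5 days. Fluorescence read at 544 nm excitation, 590 nm emission. Inhibition assessed at the highest test concentration.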
# Nakaseomyces glabratus [24] = assay: Antifungal activity against Candida glabrata ATCC 90030 at 9.4 uM after 48 hrs by CLSI method; assay type: functional, organism-based; how it was run: as §2
# Candida albicans [25] = assay: Antifungal activity against Candida albicans ATCC 200955 at 9.4 uM after 48 hrs by CLSI method; assay type: functional, organism-based; how it was run: as §2
# [26] = tested on: Trichophyton mentagrophytes; assay: Antifungal activity against Trichophyton mentagrophytes ATCC 9533 at 9.4 uM after 5 days by CLSI method; assay type: functional, organism-based; how it was run: as §5
# Candida albicans [27] = assay: Antifungal activity against Candida albicans ATCC 60193 at 9.4 uM after 48 hrs by CLSI method; assay type: functional, organism-based; how it was run: as §2
# Candida tropicalis [28] = assay: Antifungal activity against Candida tropicalis ATCC 750 at 9.4 uM after 48 hrs by CLSI method; assay type: functional, organism-based; how it was run: as §2
# Candida albicans [29] = assay: Antifungal activity against Candida albicans ATCC 14053 at 9.4 uM after 48 hrs by CLSI method; assay type: functional, organism-based; how it was run: as §2
# Candida albicans [30] = assay: Antifungal activity against Candida albicans ATCC 32354 at 9.4 uM after 48 hrs by CLSI method; assay type: functional, organism-based; how it was run: as §2
# Trichophyton rubrum [31] = assay: Antifungal activity against Trichophyton rubrum ATCC MYA-4438 at 9.4 uM after 5 days by CLSI method; assay type: functional, organism-based; how it was run: as §5
smiles,measurement,setting,value
CCCCCCCCCC#CCCCCC(=O)O,Activity,Candida albicans [1],inactive
same,Activity,Candida albicans [2],inactive
same,Activity,Candida albicans [3],inactive
same,Activity,Candida albicans [4],inactive
CCCCCCCCCCC#CCCCCC(=O)O,Activity,Candida albicans [5],inactive
same,Activity,Aspergillus fumigatus [6],inactive
same,Activity,Candida parapsilosis [7],inactive
same,Activity,Aspergillus flavus,inactive
same,Activity,Candida albicans [8],inactive
same,Activity,Cryptococcus neoformans [9],inactive
CCCCCCCCCCCCC#CCCCCC(=O)O [6-NONADECYNOIC ACID],Activity,Candida tropicalis [10],inactive
same,Activity,Mus musculus,Non-toxic
same,Activity,Trichophyton rubrum [11],inactive
same,Activity,Nakaseomyces glabratus [12],inactive
same,Activity,Cryptococcus neoformans [13],inactive
same,Activity,Candida albicans [14],inactive
same,Activity,Aspergillus fumigatus [15],inactive
same,Activity,Aspergillus fumigatus [16],inactive
CCCCCC#CCC#CCC#CCC#CCCCC(=O)O,Activity,Candida parapsilosis [17],inactive
same,Activity,Candida albicans [18],inactive
same,Activity,Cryptococcus neoformans [19],inactive
same,Activity,Aspergillus fumigatus [20],inactive
same,Activity,Trichophyton rubrum [21],inactive
same,Activity,Cryptococcus neoformans [22],inactive
same,Activity,Pichia kudriavzevii,inactive
CC(=O)N1CCN(c2ccc(OCC3COC(Cn4ccnc4)(c4ccc(Cl)cc4Cl)O3)cc2)CC1 (centres undefined) [KETOCONAZOLE],Activity,[23],inactive
same,Activity,Nakaseomyces glabratus [24],inactive
same,Activity,Candida albicans [25],inactive
same,Activity,[26],inactive
same,Activity,Candida albicans [27],inactive
same,Activity,Candida tropicalis [28],inactive
same,Activity,Candida albicans [29],inactive
same,Activity,Candida albicans [30],inactive
same,Activity,Trichophyton rubrum [31],inactive
